According to paper PMC7704577 (Bioorganic & medicinal chemistry letters, 2020):
Bridge positions count the residues as written; N and C are the ends. Square brackets hold non-standard residues; d marks the D form. Peptide text beside a SMILES is read from it. * marks the point of attachment. NODAGA = O=C(O)CN1CCN(CC(=O)O)CCN(C(CCC(=O)*)C(=O)O)CC1; Nle = CCCC[C@H](N)C(=O)O

What was measured:
MC1R = settings: no reference given; cited from earlier work
[1] = target: MC1 receptor (B16/F10 melanoma cells) (Mus musculus, UniProt Q01727); experiment: In vitro competitive receptor binding assay on B16/F10 melanoma cells
Chain of MC1 receptor (B16/F10 melanoma cells) (Q01727 whole entry): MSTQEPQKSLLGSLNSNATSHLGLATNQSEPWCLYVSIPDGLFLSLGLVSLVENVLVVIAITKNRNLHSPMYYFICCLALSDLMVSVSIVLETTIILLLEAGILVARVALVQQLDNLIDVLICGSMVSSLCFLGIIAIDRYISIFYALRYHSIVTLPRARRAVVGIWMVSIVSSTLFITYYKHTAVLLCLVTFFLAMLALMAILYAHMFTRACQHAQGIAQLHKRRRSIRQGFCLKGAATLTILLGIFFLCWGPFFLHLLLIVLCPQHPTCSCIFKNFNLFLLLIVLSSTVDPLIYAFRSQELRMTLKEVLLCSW
In short: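 Competitive displacement on intact B16/F10 cells (0.5×10^5/well, n = 3; assay run in triplicate): 2 h at 25 °C with ~30,000 cpm 125I-(Tyr2)-NDP-MSH plus 10−12 to 10−5 M test peptide in MEM binding medium (25 mM HEPES pH 7.4, 0.2% BSA, 0.3 mM 1,10-phenanthroline). Cells rinsed twice in ice-cold 0.2% BSA/PBS, lysed in 1 N NaOH 5 min, gamma-counted; IC50 by curve fit.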

IC50 [1] | Molecule | MC1R binding affinity (MC1R)
– | [Nle^4, D-Phe^7]-α-MSH [NDP-MSH] | sub-nanomolar MC1R binding affinity
0.87 ± 0.12 nM | CCCC[C@H](NC(=O)CNC(=O)CNC(=O)CCC(C(=O)O)N1CCN(CC(=O)O)CCN(CC(=O)O)CC1)C(=O)N[C@H]1CC(=O)NCCCC[C@@H](C(N)=O)NC(=O)[C@H](Cc2c[nH]c3ccccc23)NC(=O)[C@H](CCCNC(=N)N)NC(=O)[C@@H](Cc2ccccc2)NC(=O)[C@H](Cc2c[nH]cn2)NC1=O (stereo partly drawn) [NODAGA-GGNle-CycMSHhex, 1,4,7-triazacyclononane,1-gluteric acid-4,7-acetic acid-GlyGlyNle-c[Asp-His-DPhe-Arg-Trp-Lys]-CONH2] ({NODAGA}-GG[Nle]DH[dF]RWK-NH2; lactam 4-9) | –
